Screens deposited in PubChem by several laboratories.
CAL PDZ FP-1 = blocks peptide binding to the human CAL PDZ domain. Q9HD26. purified CAL PDZ, TMR-peptide fluorescence polarization, 1 h. inhibition, % at 24.9 µM. 0.92% of 300,000 active;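 active means mean inhibition of at least 30% with at least half of replicates also reaching 30%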;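 further: 0% = DMSO neutral control and 100% = excess unlabeled competitor peptide PRC23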
TbMetRS inhib = Trypanosoma brucei MetRS inhibition | purified T. brucei MetRS, ATP depletion, Kinase-Glo luminescence | inhibition, % at 11.9 µM | 0.4% of 360,000 active | AID 624268;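 active means inhibition above a per-plate cutoff of the control wells' mean inhibition plus 3 SD, cut at about 5.5% in these data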;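 further: 0% = DMSO wells median and 100% = median of wells with control inhibitor compound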
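Material: parasite MetRS enzyme / Replication: singlicate, one well per compound / Signal: luminescence of leftover ATP / Schedule: 2 h aminoacylation at 25 °C after 15 min preincubation / Medium: HEPES-MgCl2-KCl buffer plus DTT, spermine, BSA, pyrophosphatase / Doses: 11.9 µM single point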
Dyrk1A ADPGlo = blocks rat Dyrk1A kinase activity; 0.43% of 310,000 active; AID 504441; Q63470; ADP-Glo luminescence, NFATc1 peptide; inhibition, % at 12.5 µM; in the data active means inhibition above about 50%;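 further: plate controls were vehicle with enzyme for no effect and no enzyme for full effect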
PvdQ acylase = P. aeruginosa PvdQ acylase inhibition; AID 488965; purified PvdQ acylase, fluorescence plate reader; inhibition, % at 10 µM; 0.063% of 340,000 active; in the data active means inhibition above about 30%, passing the limit was not always enough;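 further: 0% = vehicle neutral wells and 100% = reference inhibitor wells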
CDK5 inh = inhibitors of human CDK5/p35 kinase; Q00535+Q15078; Recombinant CDK5/p35, ADP-Glo luminescence, 60 min; inhibition, % at 10 µM; 0.01% of 330,000 active;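 active means highest replicate inhibition of at least 50% and at least 75% of replicates reaching 50%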;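 further: plate controls were DMSO neutral control for no effect and GW8510 at 10 µM for full effect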
Target sequence (Q00535 whole entry, looked up): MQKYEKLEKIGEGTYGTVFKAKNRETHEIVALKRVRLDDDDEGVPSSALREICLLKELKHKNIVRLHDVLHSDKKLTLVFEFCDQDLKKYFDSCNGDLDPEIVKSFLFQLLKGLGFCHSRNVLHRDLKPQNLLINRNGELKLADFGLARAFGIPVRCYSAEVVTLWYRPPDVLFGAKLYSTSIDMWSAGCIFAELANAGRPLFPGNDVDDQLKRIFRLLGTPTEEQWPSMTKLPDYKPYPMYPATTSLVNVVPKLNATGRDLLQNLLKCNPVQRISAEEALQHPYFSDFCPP
Target sequence (Q15078 whole entry, looked up): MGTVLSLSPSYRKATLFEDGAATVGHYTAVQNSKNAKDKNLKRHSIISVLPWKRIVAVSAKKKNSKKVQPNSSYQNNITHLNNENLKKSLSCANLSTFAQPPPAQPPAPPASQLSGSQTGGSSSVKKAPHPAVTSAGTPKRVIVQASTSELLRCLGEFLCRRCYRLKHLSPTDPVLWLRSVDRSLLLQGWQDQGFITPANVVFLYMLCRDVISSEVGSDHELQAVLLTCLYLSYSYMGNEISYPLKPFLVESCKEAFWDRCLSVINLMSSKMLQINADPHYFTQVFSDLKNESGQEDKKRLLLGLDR
CAL PDZ FP-2 = blocks peptide binding to human CAL PDZ domain; AID 504414; 0.02% of 330,000 active; inhibition, % at 20 µM; Q9HD26; purified CAL PDZ, TMR-peptide fluorescence polarization, 1 h;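 active means highest replicate inhibition of at least 40%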;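 further: plate controls were DMSO neutral control wells for no effect and unlabeled competitor peptide control wells for full effect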
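Test system: tagged CAL PDZ domain / Buffer or medium: sodium phosphate/NaCl buffer pH 7.4 with TCEP, IgG, Thesit / Reagent: TMR-labelled reporter peptide T*-PRC34 bound in PDZ groove / Compound dosing: single point, 20 µM / Schedule: 1 h incubation at room temperature before polarization reading / Technique: fluorescence polarization (mP) / Benchmarks: unlabelled peptide, DMSO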
Starred values were filed as active, the others as inactive; nt = not tested or not shown; + = active, no number; ! = a repeat was not active. An excerpt weighted towards active compounds, which were near 1.4% of everything screened.

SMILES	CAL PDZ FP-1	TbMetRS inhib	Dyrk1A ADPGlo	PvdQ acylase	CDK5 inh	CAL PDZ FP-2
COc1cccc(CN2CCC(C(=O)NC(C)c3cccc4ccccc34)CC2)c1 (stereo unspecified)	nt	0	nt	nt	nt	nt
CC(C)Nc1cc(C(C)(C)C)nc2c(-c3ccccc3)cnn12	133*	0	6	-18	0	-1
O=C(C=Cc1ccccc1)c1cc(Br)ccc1O	81*	0	-4	17	-2	21
COc1cc(C2CC(=O)C3=C(C2)Nc2ncnn2C3c2cccs2)cc(OC)c1OC (stereo unspecified)	nt	0	nt	nt	nt	nt
COC(=O)/C(C#N)=C/c1ccc(-c2ccc(S(N)(=O)=O)cc2)o1	36*	0	-3	-16	3	-2
CN(C)Cc1nc2ccccc2c(=O)n1CC(=O)Nc1cccc(S(=O)(=O)N2CCOCC2)c1	-2	-1	-3	20	-1	0
N#C/C(=C(/O)c1ccc2c(c1)OCO2)c1nc2cc(C(F)(F)F)ccc2s1	43*	0	3	-3	0	-1
COc1ccc(CC(N)c2csc(Nc3ccc(C(=O)c4ccccc4)cc3)n2)cc1 (stereo unspecified)	nt	0	nt	nt	nt	nt
C[C@]12CCC(=O)C[C@@H]1CC[C@@H]1[C@@H]2CC[C@]2(C)[C@@H](C(=O)COC(=O)CCC(=O)O)CC[C@@H]12	167*!	2	3	-14	0	-1
CCN(CC)c1cc(Cl)c2nonc2c1N	nt	0	-7	-11	1	1
COc1ccccc1-n1cc(-c2ccccc2)c2c(=S)nc[nH]c21	77*	0	5	-3	2	-1
O=C(NNC(=O)c1ccc(Cl)c(Cl)c1)c1cccnc1	-2	0	0	-10	-2	92*
O=C(NCCc1nc2ccccc2[nH]1)/C(=C/c1ccc2c(c1)OCO2)NC(=O)c1ccccc1Cl	-1	3	17	-11	1	-3
CCCCCCCCN1C(=O)[C@H](CC(=O)N2CCN(C(=O)c3ccco3)CC2)C[C@@]2(C(=O)OC)CCCCC=C12	nt	0	nt	nt	nt	nt
CCCCC(CC)CO (stereo unspecified)	-1	0	-6	-12	-1	0
O=C1C2C3CC(C(Br)C3Br)C2C(=O)N1CC1CCCO1 (stereo unspecified)	-4	0	nt	-4	-1	2
Cc1ccc(S(=O)(=O)N2[C@H](CC(=O)Oc3ccccc3)OC[C@@H]2C(C)C)cc1	nt	0	nt	nt	nt	nt
Cc1ccc(CN2CCN(CC(=O)N/N=C/c3c[nH]c4ccccc34)CC2)cc1	-2	1	-4	-3	-1	0
CC(C)S(=O)(=O)NC(=O)C1(C)CCN1C(=O)Cc1ccccc1 (stereo unspecified)	nt	0	nt	nt	nt	nt
CCOc1ncccc1C(=O)OCC(=O)N(CC(C)C)C1CCS(=O)(=O)C1 (stereo unspecified)	57*	0	2	-14	-1	0
CSCCC(NC(=O)c1ccco1)C(=O)NCCc1ccc(Cl)cc1 (stereo unspecified)	100*	0	4	-20	-1	0
CCC(CC)NC(=O)c1n[nH]c(=O)c2ccccc12	-4	0	2	-17	-1	-1
CCOC(=O)[C@]12CCCC=C1N(Cc1ccco1)C(=O)[C@H](CC(=O)NCCc1ccccc1OC)C2	nt	0	nt	nt	nt	nt
COc1ccc(Br)cc1CN(C)C(=O)c1ccncc1	+	0	2	-6	-1	0
COC(=O)c1sc(-c2ccc(Cl)cc2)cc1N	55*	0	nt	-9	1	0
SMILES	CAL PDZ FP-1	TbMetRS inhib	Dyrk1A ADPGlo	PvdQ acylase	CDK5 inh	CAL PDZ FP-2
CC(O)(c1cccnc1)c1nc(-c2ccc(F)c(Cl)c2)cs1 (stereo unspecified)	nt	0	nt	nt	nt	nt
CS(=O)(=O)c1ccc(C(=O)NC2CCCc3ccccc32)cc1 (stereo unspecified)	58*	0	-1	-16	0	0
COc1c(C)oc2cc(O)ccc2c1=O	-5	-1	4	5	-1	-1
COc1ccc(OC)c(N)c1	0	0	3	-13	2	1
O=S(=O)(Nc1ncccn1)c1ccc(NC(=S)Nc2ccc(Cl)cc2)cc1	-1	0	20	12	0	0
CN(C)Cc1csc(NC(=O)Nc2ccccc2C(C)(C)C)n1	nt	0	nt	nt	nt	nt
Cn1c(=O)n(C)c2cc3[nH]cnc3cc21	42*	-1	5	-14	1	-1
COC(=O)c1c(SCC(=O)NC2CCCCC2)[nH]c2ccccc2c1=O	31*	1	-1	-2	-1	-2
CCc1ccc(C(=O)NNC(=O)c2n[nH]c(=O)c3ccccc23)cc1	-3	0	9	-4	1	0
Cc1ccc(S(=O)(=O)NCCN(CCNS(=O)(=O)c2ccc(C)cc2)S(C)(=O)=O)cc1	52*	0	-4	-18	0	-1
CCCN(CC(=O)Nc1ccccc1OC)C(=O)c1ccccn1	74*	0	2	-11	-2	0
CC(C)C1C(=O)N(Cc2cn(Cc3ccco3)nn2)CCS(=O)(=O)N1Cc1ccc(-c2ccc(F)cc2)cc1 (stereo unspecified)	nt	-1	nt	nt	nt	nt
Cc1nnc(SC(C)C#N)n1-c1ccccc1 (stereo unspecified)	76*	0	1	-13	0	0
CCc1ccccc1N(CC(=O)O)S(C)(=O)=O	43*	0	2	-18	0	nt
CC#CC[N+](C)(CC#CC)CC(=O)c1ccccc1	58*	0	4	-8	1	1
N#CCC(=O)Nc1ccc(C(=O)OCC(=O)NC(=O)Nc2ccc3c(c2)OCCO3)cc1	62*	0	-1	-14	1	-2
Cc1cc(C)cc(NC(=O)N2CCCC2C(=O)NCc2ccco2)c1 (stereo unspecified)	76*	0	9	-10	-2	0
COc1ccccc1NC(=S)N(Cc1ccc(C(=O)O)cc1)Cc1ccc(OC)c(OC)c1	50*	0	4	-12	-3	0
COc1cccc(C(=O)C2CCCN(C(=O)c3ccccn3)C2)c1 (stereo unspecified)	73*	0	-1	-9	0	1
CCn1cc(C2=NC(CC(C)C)CO2)c2ccccc21 (stereo unspecified)	65*	-1	7	-15	-1	-2
COC(=O)[C@]12CCCCC=C1N(Cc1cccc3ccccc13)C(=O)[C@H](CC(=O)N1CCSCC1)C2	nt	-1	nt	nt	nt	nt
Cc1cccc(C(=O)NCC(=O)OCC(=O)c2cc(C)n(CC3CCCO3)c2C)c1 (stereo unspecified)	89*	-1	0	-13	-1	0
